PMC3806331 (Journal of natural products, 2013)
Read-outs that look alike come from different tables or passages of the source.

What was measured:
[1] = test system: quinone reductase in Hepa 1c1c7 murine hepatoma cell line; assay: Quinone reductase induction assay; assay type: cell-based; details: Mus musculus, Hepa-1c1c7, read-out: CD (concentration required to double quinone reductase activity), Hepa 1c1c7 cells; average ± SD, three independent experiments
[2] = test system: HT-29 human colon cancer cell line; assay: SRB cytotoxicity assay, HT-29; assay type: cell-based; details: HT-29, 72 h, read-out: IC50 HT-29 72 h
[3] = test system: Raji human Burkitt's lymphoma cells; assay: MTS growth inhibition assay, Raji cells; assay type: cell-based
[4] = test system: HT-29 human colon cancer cells; assay: In vivo hollow fiber assay, HT-29; details: HT-29 in hollow fibers in mice, any dose, ip once daily
How it was run: (§1)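 HT-29 cells (1 × 10^6 per mL), alongside other human cancer lines, grown in hollow fibers implanted ip and sc in immunodeficient female NCr nu/nu mice. Test compound given by ip injection once daily: first run at 5, 10, 15, 30 mg/kg in 30% cyclodextrin; repeat run at 0.5, 1, 2 mg/kg. Positive controls: bortezomib 1 mg/kg ip (first run); paclitaxel 5 mg/kg ip (repeat run).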

[5] = test system: immunodeficient female NCr nu/nu mice; assay: Toxicity to mice in the hollow fiber assay; assay type: in vivo
How it was run: as §1

[6] = test system: 697 human acute lymphoblastic leukemia cells; assay: MTS growth inhibition assay, 697 cells; assay type: cell-based; details: read-out: IC50 values in 697 cells (range)

Compound | EC (2-fold induction) [1] | IC50 [2] | IC50 ([3]; 48 h, read-out: IC50 Raji 48 h) | IC50 ([3]; 72 h, read-out: IC50 Raji 72 h) | net reduction of relative percent cell growth [4] | toxicity to mice ([5]; ip 0.5, 1 and 2 mg/kg once daily) | lethality to mice ([5]; ip 5, 10, 15 and 30 mg/kg once daily) | IC50 [6]
COc1ccc2c(c1C1=COC(C)(C)C1=O)O[C@H](c1ccccc1)CC2=O [Compound 3, (2S)-2,3-dihydrotephroglabrin] | < 10 µM | > 10 µM | > 10 µM | > 10 µM |  |  |  | 
COc1ccc2c(c1/C=C/C(C)(C)O)O[C@H](c1ccccc1)CC2=O [Compound 4, (2S)-2,3-dihydrotephroapollin C] |  | > 10 µM | > 10 µM | > 10 µM |  |  |  | 
COc1ccc2c(c1/C=C/C(C)(C)OC)O[C@H](c1ccccc1)CC2=O [Compound 6, (2S)-7-methoxy-8-(3-methoxy-3-methyl-but-1-enyl)flavanone] | < 10 µM | > 10 µM | > 10 µM | > 10 µM |  |  |  | 
C=C(C)[C@H]1Cc2c(ccc3c2O[C@@H]2COc4cc(OC)c(OC)cc4[C@]2(O)C3=O)O1 [Compound 7, cis-(6aβ,12aβ)-hydroxyrotenone] |  |  |  |  | No effect | no noticeable toxicity | lethal | 
COc1cc2c(cc1OC)[C@]1(O)C(=O)c3ccc4c(c3O[C@@H]1CO2)C=CC(C)(C)O4 [Compound 9, tephrosin] |  |  |  |  |  |  |  | 5.4 to 9 µM
COc1cc2c(c(O)c1C(=O)/C=C/c1ccccc1)[C@H]1[C@@H](O2)OC(C)(C)[C@@H]1OC(C)=O [Compound 10, (+)-tephropurpurin] |  | > 10 µM | > 10 µM | > 10 µM |  |  |  | 
CC1(C)O[C@@H]2Oc3ccc(C(=O)/C=C/c4ccccc4)c(O)c3[C@@H]2[C@H]1O [Compound 11, (+)-tephrosone] |  | > 10 µM | > 10 µM | > 10 µM |  |  |  | 
